“And” between values parts separate entries of the source, which are not always exact repeats. Equal values may be shown once.
Tested on: U2OS
Experiment: Multiplex assay against U2OS
Format: toxicity, cell-based
Settings: human
How it was run: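 Compound was added to live cells that had been stained at seeding with Hoechst33342, BioTracker Green Microtubule Cytoskeleton Dye, MitoTracker Red and Annexin V Alexa Fluor 680, and imaging followed on a CQ1 microscope at 37°C and 5% CO2. CellPathfinder machine-learning gating divided cells into Hoechst high-intensity objects or normal cells, normal cells into healthy, pyknosed or fragmented nuclei, and pyknosed cells into mitotic or apoptotic. Tubulin, mitochondrial-mass and membrane-permeability phenotypes are per cents of healthy-nucleus cells.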

[1] = 12 h, 1 µM, compound concentration 1 uM
[2] = 12 h, 10 µM, compound concentration 10 uM
[3] = 24 h, 1 µM, compound concentration 1 uM
[4] = 24 h, 10 µM, compound concentration 10 uM
[5] = 48 h, 1 µM, compound concentration 1 uM
[6] = 48 h, 10 µM, compound concentration 10 uM

COCCNc1cc(NC(=O)N2CCCc3cc(CN4CCOCC4=O)c(C=O)nc32)ncc1C#N
Population Apoptotic (%) [1]: 30.77% and 39.13% | Population Fragmented Nuclei (%) [1]: 2.11% and 3.05% | Population Healthy Nuclei (%) [1]: 87.63% and 82.93% | Population Hoechst High Intensity Objects (%) [1]: 0% | Population Membrane Permeable-Phenotype (%) [1]: 0.6% and 5.15% | Population Mitochondria Different-Phenotype (%) [1]: 0% and 8.82% | Population Mitotic Cells (%) [1]: 69.23% and 60.87% | Population Normal (%) [1]: 100% | Population Pyknosed Nuclei (%) [1]: 10.26% and 14.02% | Population Tubulin-Different-Phenotype (%) [1]: 0.6% and 0% | Total Cell Count [1]: 380 and 164 | Population Apoptotic (%) [2]: 46.15% and 40% | Population Fragmented Nuclei (%) [2]: 0.86% and 7.8% | Population Healthy Nuclei (%) [2]: 91.64% and 78.01% | Population Hoechst High Intensity Objects (%) [2]: 0% | Population Membrane Permeable-Phenotype (%) [2]: 1.57% and 1.82% | Population Mitochondria Different-Phenotype (%) [2]: 0.31% and 6.36% | Population Mitotic Cells (%) [2]: 53.85% and 60% | Population Normal (%) [2]: 100% | Population Pyknosed Nuclei (%) [2]: 7.49% and 14.18% | Population Tubulin-Different-Phenotype (%) [2]: 1.26% and 0.91% | Total Cell Count [2]: 347 and 141 | Population Apoptotic (%) [3]: 29.17% and 39.13% | Population Fragmented Nuclei (%) [3]: 2.21% and 0.97% | Population Healthy Nuclei (%) [3]: 88.93% and 87.92% | Population Hoechst High Intensity Objects (%) [3]: 0% | Population Membrane Permeable-Phenotype (%) [3]: 1.66% and 3.85% | Population Mitochondria Different-Phenotype (%) [3]: 0% and 4.95% | Population Mitotic Cells (%) [3]: 70.83% and 60.87% | Population Normal (%) [3]: 100% | Population Pyknosed Nuclei (%) [3]: 8.86% and 11.11% | Population Tubulin-Different-Phenotype (%) [3]: 1.04% and 0.55% | Total Cell Count [3]: 542 and 207 | Population Apoptotic (%) [4]: 54.55% and 40.91% | Population Fragmented Nuclei (%) [4]: 1.52% and 9.32% | Population Healthy Nuclei (%) [4]: 91.34% and 77.02% | Population Hoechst High Intensity Objects (%) [4]: 0% | Population Membrane Permeable-Phenotype (%) [4]: 0.95% and 2.42% | Population Mitochondria Different-Phenotype (%) [4]: 0% and 9.68% | Population Mitotic Cells (%) [4]: 45.45% and 59.09% | Population Normal (%) [4]: 100% | Population Pyknosed Nuclei (%) [4]: 7.14% and 13.66% | Population Tubulin-Different-Phenotype (%) [4]: 0.95% and 1.61% | Total Cell Count [4]: 462 and 161 | Population Apoptotic (%) [5]: 32.88% and 50% | Population Fragmented Nuclei (%) [5]: 2.93% and 2.02% | Population Healthy Nuclei (%) [5]: 89.69% and 90.49% | Population Hoechst High Intensity Objects (%) [5]: 0% | Population Membrane Permeable-Phenotype (%) [5]: 1.01% and 2.23% | Population Mitochondria Different-Phenotype (%) [5]: 0.23% and 5.1% | Population Mitotic Cells (%) [5]: 67.12% and 50% | Population Normal (%) [5]: 100% | Population Pyknosed Nuclei (%) [5]: 7.38% and 7.49% | Population Tubulin-Different-Phenotype (%) [5]: 0.56% and 1.27% | Total Cell Count [5]: 989 and 347 | Population Apoptotic (%) [6]: 38.46% and 32.14% | Population Fragmented Nuclei (%) [6]: 3.01% and 6.33% | Population Healthy Nuclei (%) [6]: 86.02% and 81.86% | Population Hoechst High Intensity Objects (%) [6]: 0% | Population Membrane Permeable-Phenotype (%) [6]: 1.4% and 3.09% | Population Mitochondria Different-Phenotype (%) [6]: 0.14% and 6.19% | Population Mitotic Cells (%) [6]: 61.54% and 67.86% | Population Normal (%) [6]: 100% | Population Pyknosed Nuclei (%) [6]: 10.96% and 11.81% | Population Tubulin-Different-Phenotype (%) [6]: 1.68% and 1.03%

Cl.Clc1cc2cc(c1)-c1cnn3ccc(nc13)NCCOCCO2
Population Fragmented Nuclei (%) [1]: 3.05% and 2.1% | Population Healthy Nuclei (%) [1]: 88.09% and 86.01% | Population Hoechst High Intensity Objects (%) [1]: 0% | Population Membrane Permeable-Phenotype (%) [1]: 0.94% and 0.81% | Population Mitochondria Different-Phenotype (%) [1]: 0% and 8.94% | Population Mitotic Cells (%) [1]: 56.25% and 94.12% | Population Normal (%) [1]: 100% | Population Pyknosed Nuclei (%) [1]: 8.86% and 11.89% | Population Tubulin-Different-Phenotype (%) [1]: 0.94% and 0% | Total Cell Count [1]: 361 and 143 | Population Apoptotic (%) [2]: 35.21% and 35.71% | Population Fragmented Nuclei (%) [2]: 3.56% and 1.13% | Population Healthy Nuclei (%) [2]: 82.38% and 83.05% | Population Hoechst High Intensity Objects (%) [2]: 0% | Population Membrane Permeable-Phenotype (%) [2]: 0.96% and 3.4% | Population Mitotic Cells (%) [2]: 64.79% and 64.29% | Population Normal (%) [2]: 100% | Population Pyknosed Nuclei (%) [2]: 14.06% and 15.82% | Population Tubulin-Different-Phenotype (%) [2]: 2.16% and 1.36% | Total Cell Count [2]: 505 and 177 | Population Apoptotic (%) [3]: 43.75% and 57.89% | Population Fragmented Nuclei (%) [3]: 2.2% and 1.09% | Population Healthy Nuclei (%) [3]: 88.2% and 88.52% | Population Hoechst High Intensity Objects (%) [3]: 0% | Population Membrane Permeable-Phenotype (%) [3]: 0.68% and 3.09% | Population Mitochondria Different-Phenotype (%) [3]: 0% and 5.56% | Population Mitotic Cells (%) [3]: 56.25% and 42.11% | Population Normal (%) [3]: 100% | Population Pyknosed Nuclei (%) [3]: 9.6% and 10.38% | Population Tubulin-Different-Phenotype (%) [3]: 0.45% and 0% | Total Cell Count [3]: 500 and 183 | Population Apoptotic (%) [4]: 55.41% and 45% | Population Fragmented Nuclei (%) [4]: 1.48% and 2.62% | Population Healthy Nuclei (%) [4]: 86.37% and 79.91% | Population Hoechst High Intensity Objects (%) [4]: 0.16% and 0% | Population Membrane Permeable-Phenotype (%) [4]: 0.19% and 2.73% | Population Mitochondria Different-Phenotype (%) [4]: 0% and 4.37% | Population Mitotic Cells (%) [4]: 44.59% and 55% | Population Normal (%) [4]: 99.84% and 100% | Population Pyknosed Nuclei (%) [4]: 12.15% and 17.47% | Population Tubulin-Different-Phenotype (%) [4]: 1.33% and 2.73% | Total Cell Count [4]: 610 and 229 | Population Apoptotic (%) [5]: 47.73% and 42.42% | Population Fragmented Nuclei (%) [5]: 3.1% and 2.92% | Population Healthy Nuclei (%) [5]: 87.5% and 86.36% | Population Hoechst High Intensity Objects (%) [5]: 0% | Population Membrane Permeable-Phenotype (%) [5]: 0.98% and 3.01% | Population Mitochondria Different-Phenotype (%) [5]: 0% and 3.01% | Population Mitotic Cells (%) [5]: 52.27% and 57.58% | Population Normal (%) [5]: 100% | Population Pyknosed Nuclei (%) [5]: 9.4% and 10.71% | Population Tubulin-Different-Phenotype (%) [5]: 0.85% and 1.5% | Population Apoptotic (%) [6]: 53.64% and 54.72% | Population Fragmented Nuclei (%) [6]: 3.97% and 2.37% | Population Healthy Nuclei (%) [6]: 81.76% and 83.68% | Population Hoechst High Intensity Objects (%) [6]: 0.19% and 0% | Population Membrane Permeable-Phenotype (%) [6]: 1.39% and 4.4% | Population Mitochondria Different-Phenotype (%) [6]: 0.46% and 3.77% | Population Mitotic Cells (%) [6]: 46.36% and 45.28% | Population Normal (%) [6]: 99.81% and 100% | Population Pyknosed Nuclei (%) [6]: 14.27% and 13.95% | Population Tubulin-Different-Phenotype (%) [6]: 2.43% and 3.46% | Total Cell Count [6]: 1060 and 380

CCC(=O)OCC(=O)[C@@]1(OC(=O)CC)[C@@H](C)C[C@H]2[C@@H]3CCC4=CC(=O)C=C[C@]4(C)[C@@]3(Cl)[C@@H](O)C[C@@]21C [BECLOMETHASONE DIPROPIONATE]
Population Apoptotic (%) [1]: 84% and 71% | Population Fragmented Nuclei (%) [1]: 23% and 18% | Population Healthy Nuclei (%) [1]: 64% and 75% | Population Hoechst High Intensity Objects (%) [1]: 1% and 0% | Population Membrane Permeable-Phenotype (%) [1]: 11% and 13% | Population Mitochondria Different-Phenotype (%) [1]: 4% and 8% | Population Mitotic Cells (%) [1]: 15% and 28% | Population Normal (%) [1]: 98% and 99% | Population Pyknosed Nuclei (%) [1]: 12% and 6% | Population Tubulin-Different-Phenotype (%) [1]: 6% and 4% | Total Cell Count [1]: 160 and 111 | Population Apoptotic (%) [2]: 65% and 68% | Population Healthy Nuclei (%) [2]: 40% and 69% | Population Hoechst High Intensity Objects (%) [2]: 4% | Population Membrane Permeable-Phenotype (%) [2]: 67% and 48% | Population Mitochondria Different-Phenotype (%) [2]: 73% and 97% | Population Mitotic Cells (%) [2]: 34% and 31% | Population Normal (%) [2]: 95% | Population Pyknosed Nuclei (%) [2]: 17% and 18% | Population Tubulin-Different-Phenotype (%) [2]: 80% and 97% | Total Cell Count [2]: 176 and 109 | Population Apoptotic (%) [3]: 78% and 87% | Population Fragmented Nuclei (%) [3]: 21% and 15% | Population Healthy Nuclei (%) [3]: 67% and 71% | Population Hoechst High Intensity Objects (%) [3]: 2% and 0% | Population Membrane Permeable-Phenotype (%) [3]: 2% and 6% | Population Mitochondria Different-Phenotype (%) [3]: 4% and 5% | Population Mitotic Cells (%) [3]: 21% and 12% | Population Normal (%) [3]: 97% and 99% | Population Pyknosed Nuclei (%) [3]: 10% and 13% | Population Tubulin-Different-Phenotype (%) [3]: 1% and 3% | Total Cell Count [3]: 217 and 123 | Population Apoptotic (%) [4]: 74% and 64% | Population Fragmented Nuclei (%) [4]: 35% and 12% | Population Healthy Nuclei (%) [4]: 45% and 69% | Population Hoechst High Intensity Objects (%) [4]: 3% and 9% | Population Membrane Permeable-Phenotype (%) [4]: 40% and 43% | Population Mitochondria Different-Phenotype (%) [4]: 72% and 86% | Population Mitotic Cells (%) [4]: 25% and 35% | Population Normal (%) [4]: 96% and 90% | Population Pyknosed Nuclei (%) [4]: 18% and 17% | Population Tubulin-Different-Phenotype (%) [4]: 66% and 76% | Total Cell Count [4]: 174 and 106 | Population Apoptotic (%) [5]: 91% and 85% | Population Fragmented Nuclei (%) [5]: 22% and 10% | Population Healthy Nuclei (%) [5]: 68% and 75% | Population Hoechst High Intensity Objects (%) [5]: 2% | Population Membrane Permeable-Phenotype (%) [5]: 5% and 8% | Population Mitochondria Different-Phenotype (%) [5]: 2% and 5% | Population Mitotic Cells (%) [5]: 8% and 14% | Population Normal (%) [5]: 97% | Population Pyknosed Nuclei (%) [5]: 9% and 14% | Population Tubulin-Different-Phenotype (%) [5]: 2% and 3% | Total Cell Count [5]: 268 and 152 | Population Apoptotic (%) [6]: 80% and 70% | Population Fragmented Nuclei (%) [6]: 36% and 21% | Population Healthy Nuclei (%) [6]: 47% and 65% | Population Hoechst High Intensity Objects (%) [6]: 4% and 6% | Population Membrane Permeable-Phenotype (%) [6]: 20% and 16% | Population Mitochondria Different-Phenotype (%) [6]: 26% and 36% | Population Mitotic Cells (%) [6]: 20% and 29% | Population Normal (%) [6]: 95% and 93% | Population Pyknosed Nuclei (%) [6]: 15% and 13% | Population Tubulin-Different-Phenotype (%) [6]: 14% and 10% | Total Cell Count [6]: 199 and 131

Source: ChEMBL document CHEMBL5724801, “EUbOPEN Chemogenomics Library - Multiplex” (2024)
